Compound activity: PubChem, several laboratories
CRFBP-R2 agonist: agonists of CRF-BP/CRF-R2 complex, primary screen, cell-based, HEK293, calcium dye fluorescence, uHTS | CRF-binding protein / CRF receptor 2 complex (human) | calcium dye fluorescence (FLIPR); percent of saturating CRF peptide response | activation, % at 13.2 µM | 350,000 compounds, 0.46% hits;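 active = activation of at least 50%, plus an integration ratio under a set limit after plate pattern correction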
Cardiac RTF inh: cardiac RTF calcium sensitivity inhibitors, primary screen, biochemical, IANBD-TnC fluorescence, EC70 calcium | Troponin I, cardiac muscle (Homo sapiens) + Troponin T, cardiac muscle (Homo sapiens) + … | inhibition, % at 7.15 µM | AID 493244, 2011 | 340,000 compounds, 0.12% hits | IANBD-labeled cardiac RTF, Ca2+ fluorescence;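 active = inhibition above the mean inhibition of all tested compounds plus 3 SD, cut at about 17% in these data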;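 also: assay run at fixed EC70 calcium of 1.6 mM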
DDE Tn6 FP inh: inhibitors of Tn6 peptide binding to fibrin DD(E), primary screen, biochemical, fluorescence polarization, human fibrin, Tn6 probe; Fibrinogen beta chain (Homo sapiens), P02675; Fibrin DD(E) TRITC-Tn6 fluorescence polarization displacement; inhibition, % at 8.3 µM; 370,000 compounds, 0.21% hits; AID 720509, 2013;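 active = inhibition above a per-campaign cutoff: mean of compounds within control limits plus 3 SD, cut at about 15% in these data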
Target sequence (P02675 whole entry, looked up): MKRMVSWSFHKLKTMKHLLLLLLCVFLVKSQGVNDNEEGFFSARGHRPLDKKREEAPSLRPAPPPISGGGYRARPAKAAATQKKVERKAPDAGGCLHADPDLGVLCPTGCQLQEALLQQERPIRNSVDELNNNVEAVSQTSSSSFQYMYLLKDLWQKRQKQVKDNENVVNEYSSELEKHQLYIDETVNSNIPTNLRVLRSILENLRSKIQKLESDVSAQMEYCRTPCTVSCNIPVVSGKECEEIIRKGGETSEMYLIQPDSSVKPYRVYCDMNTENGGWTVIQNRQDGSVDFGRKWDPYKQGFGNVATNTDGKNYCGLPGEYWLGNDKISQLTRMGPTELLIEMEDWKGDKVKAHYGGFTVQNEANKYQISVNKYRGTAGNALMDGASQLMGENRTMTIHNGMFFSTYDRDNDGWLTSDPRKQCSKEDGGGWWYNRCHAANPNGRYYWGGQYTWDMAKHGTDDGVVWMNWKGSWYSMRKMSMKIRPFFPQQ
RTF Ca sens act: cardiac RTF calcium sensitivity activators, primary screen, biochemical, IANBD-TnC fluorescence, EC20 calcium; 340,000 compounds, 0.24% hits; activation, % at 7.2 µM; IANBD-labeled TnC RTF fluorescence at EC20 calcium; 0% EC20 calcium, 100% full calcium; AID 493008, 2010; Troponin I, cardiac muscle (Homo sapiens) + Troponin T, cardiac muscle (Homo sapiens) + …;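 active = activation above the mean over all tested compounds plus 3 SD, cut at about 30% in these data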;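 also: rise in fluorescence read as greater calcium sensitivity of cardiac thin filaments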
Tn7 DDE FP: inhibitors of Tn7 peptide binding to fibrin DD(E), primary screen, biochemical, fluorescence polarization, human fibrin, Tn7 probe. 370,000 compounds, 0.13% hits. AID 720508, 2013. Fibrinogen beta chain (Homo sapiens), P02675. inhibition, % at 8.3 µM. FP displacement of FITC-Tn7 peptide from fibrin DD(E); 0% = median of compound wells per plate;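 active = inhibition above the mean of compounds falling within the control limits plus 3 SD of them, cut at about 14% in these data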
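Test system – human fibrin DD(E) · Times – 10 min preincubation, 3 h with tracer, room temperature · Detection – fluorescence polarization of the labelled Tn7 tracer · Measure – percent inhibition normalized to high-control wells · Benchmarks – high control wells with 10 µM unlabelled Aha-Tn7 peptide (full inhibition) · Repeats – singlicate testing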
CRFBP-R2 block: antagonists of CRF-BP/CRF-R2 complex, primary screen, cell-based, HEK293, calcium dye fluorescence, uHTS; CRF-induced calcium fluorescence; inhibition, % at 11.8 µM; 350,000 compounds, 0.59% hits;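 active = inhibition of the ligand-induced calcium signal above about 50% at the single tested concentration, limit read from the data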
Of the large screens only hits and unclear results are named; the others gave an inactive call. Rows were chosen to be rich in hits. Some 1.4% of all compounds tested hit in one or more screens of this group.

Cc1ccc(N(C(=O)c2nsc(Cl)c2Cl)C(C(=O)NC2CCCC2)c2ccc(O)cc2)cc1C (stereo not given)	CRFBP-R2 block 87.8
c1ccc(SCCc2ccncc2)cc1	none
COc1ccc(C2SCC(=O)N2c2ccc(OC)cc2)cc1 (stereo not given)	none
CC1(C)CC(=O)C(C2C3=C(CC(C)(C)CC3=O)Oc3c(Br)cc(Br)cc32)=C(O)C1 (stereo not given)	CRFBP-R2 agonist 82.4
CCOc1ccc(/C=C2\SC(=S)N(NS(=O)(=O)c3ccc(C)cc3)C2=O)cc1OC	CRFBP-R2 block 50.7
COc1ccccc1CCn1cnc(-c2ccccc2OC)c1C(C)C	none (no result: CRFBP-R2 agonist, Cardiac RTF inh, RTF Ca sens act, CRFBP-R2 block)
COc1cc(/C=C2/SC(=S)N(CC3CCCO3)C2=O)ccc1O (stereo not given)	CRFBP-R2 agonist 151.4
CCOC(=O)C1C(=O)C=C(c2ccc(C)cc2)CC1c1ccco1 (stereo not given)	none
COc1ccc(Cn2c(C)nc3c(c(=O)c4ccccc4n3C)c2=O)cc1	none
O=C1CCSc2c1ccc1ccccc21	CRFBP-R2 block 60.9
Cn1c(CN2CCCCC2)nc2cc(NS(=O)(=O)c3ccc(Cl)cc3)ccc21	CRFBP-R2 agonist 86
O=C(CCC(=O)N1CCN(C2c3ccccc3-c3ccccc32)CC1)Nc1nnc(C(F)(F)F)s1	none (no result: CRFBP-R2 agonist, Cardiac RTF inh, RTF Ca sens act, CRFBP-R2 block)
Cc1ccc(O)c(C(=O)c2cc(C#N)c3nc4ccccc4n3c2)c1	CRFBP-R2 agonist 66.4
Cc1ccsc1C(=O)OCC(=O)N1C(C)CCCC1C (stereo not given)	none
C/C(=C\c1ccccc1)CN1CCC(C(=O)N2CCCCC2)CC1	CRFBP-R2 block 95.8
O=S1(=O)C[C@H](N2CCC[C@@H]2CO)[C@@H](COCc2ccccc2)N1	none (no result: CRFBP-R2 agonist, Cardiac RTF inh, RTF Ca sens act, CRFBP-R2 block)
Cc1ccc(C2c3c(n[nH]c3C(C)C)C(=O)N2c2ccccc2)cc1 (stereo not given)	none (no result: CRFBP-R2 agonist, Cardiac RTF inh, RTF Ca sens act, CRFBP-R2 block)
O=C(O)c1cc(NN=C2c3ccccc3-c3ccccc32)ccc1Cl	CRFBP-R2 block 50.3
O=C1/C(=C\c2ccco2)SC(=S)N1Cc1ccccc1	none
COC(=O)[C@]12C[C@H](CC(=O)N3CCC(c4ccccc4)CC3)C(=O)N(Cc3ccco3)C1=C[C@H](C1CCCC1)O[C@@H]2C	none (no result: CRFBP-R2 agonist, Cardiac RTF inh, RTF Ca sens act, CRFBP-R2 block)
O=C(NCc1ccccc1)c1ccc(Cl)cc1	CRFBP-R2 block 85.8 (no result: Cardiac RTF inh, RTF Ca sens act)
Cc1ccc(CNC(=O)OC(C)(C)C)c(/C=C/S(=O)(=O)NC2CCCC2)c1	none (no result: CRFBP-R2 agonist, Cardiac RTF inh, RTF Ca sens act, CRFBP-R2 block)
O=C(O)c1cnc(-c2ccccc2)nc1Sc1ccc(Cl)cc1	CRFBP-R2 block 55
CCOc1ccc(CCNC(=O)c2cc3ccsc3n2C)cc1OC	none (no result: CRFBP-R2 agonist, Cardiac RTF inh, RTF Ca sens act, CRFBP-R2 block)
COc1ccc(/C=C2\Oc3cc(OC(=O)N4CCOCC4)ccc3C2=O)c(OC)c1	RTF Ca sens act 36.9
O=C(NCc1ccco1)c1ccccc1NS(=O)(=O)c1ccc(Cl)s1	none
C#CCOCCOCCOCCNc1nc(N2CCN(C(=O)Cn3cc(CCCN=C(N)N)nn3)CC2)nc(N2CCN(C(=O)[C@H](Cc3ccc(O)cc3)n3cc(CCO)nn3)CC2)n1	none (no result: CRFBP-R2 agonist, Cardiac RTF inh, RTF Ca sens act, CRFBP-R2 block)
O=c1c2ccccc2n(Cc2ccc(F)cc2)c(=O)n1C1CCCC1	CRFBP-R2 block 80.9
CCn1c(CCNC(=O)c2ccccc2Cl)n[nH]c1=S	CRFBP-R2 block 82.0
Cc1c(C(=O)Nc2ccc(F)cc2)cn2c(nc3ccccc32)c1C#N	none
CCN(CC)c1nc2ccccc2nc1C(C#N)C(=O)NCCc1ccccc1 (stereo not given)	RTF Ca sens act 65.5
COc1ccc(CCCNC(=O)C2(C)Cc3c(-c4cccc(C(N)=O)c4)ccnc3O2)cc1 (stereo not given)	none (no result: CRFBP-R2 agonist, Cardiac RTF inh, RTF Ca sens act, CRFBP-R2 block)
Cc1c(C(=O)Nc2cccc([N+](=O)[O-])c2)sc2ncn(CC(=O)N3CCOCC3)c(=O)c12	CRFBP-R2 block 86.8
CCOC(=O)/C(=N\Nc1ccc(C(C)=O)cc1)c1csc(Nc2ccccc2)n1	CRFBP-R2 agonist 74.1, RTF Ca sens act 131.4
CCCn1cnc2cc(NCc3ccc(Br)cc3)ccc21	none
CCOC(=O)C1(CC2CCCCO2)CCN(Cc2cc3ccccc3[nH]2)CC1 (stereo not given)	CRFBP-R2 agonist 126.2
O=C(Nc1nnc(S(=O)(=O)Nc2ccccc2)s1)c1ccccc1Cl	CRFBP-R2 block 75.9
COc1cc(CCc2ccccc2)c(C(=O)O)c(O)c1C/C=C(/C)CCC=C(C)C	CRFBP-R2 block 72.0
O=C(c1ccco1)N1CCN(c2ncnc3c2nnn3Cc2ccccc2Cl)CC1	none
CCC[C@H]1[C@@H](OC(=O)NCc2ccc(OC)cc2)CC[C@@]23CCCN2C(=O)CCC[C@@H]13	none (no result: CRFBP-R2 agonist, Cardiac RTF inh, RTF Ca sens act, CRFBP-R2 block)
Cc1onc(-c2c(F)cccc2Cl)c1-c1ncc(-c2ccc(Cl)cc2)o1	none (no result: CRFBP-R2 agonist, Cardiac RTF inh, RTF Ca sens act, CRFBP-R2 block)
COCCn1c(=NC(=O)/C=C/c2ccccc2)sc2cc(NC(C)=O)ccc21	RTF Ca sens act 33.4
Cc1cccc(NC(=S)N(CCc2ccncc2)C(C)C)c1C	none
CCOC(=O)C1=C(O)c2ccccc2C(=O)/C1=C\c1ccc(C)cc1	CRFBP-R2 agonist 111.0 (no result: DDE Tn6 FP inh, Tn7 DDE FP)
COc1ccc(Sc2nc(-c3ccccc3)ncc2C(=O)O)cc1	none
CCc1nc2ccc(C(=O)NCc3cccs3)cn2c1N(CC)CCOC	none (no result: CRFBP-R2 agonist, Cardiac RTF inh, RTF Ca sens act, CRFBP-R2 block)
CC[n+]1ccc(/C=C/c2c[nH]c3ccccc23)cc1	CRFBP-R2 agonist 60.9, RTF Ca sens act 102.2
CCOc1ccccc1C(=O)OCC(=O)NCC1CCCCC1	none
